Laboratory results published in ChEMBL document CHEMBL2390835, “Synthesis and antimalarial testing of neocryptolepine analogues: addition of ester function in SAR study of 2,11-disubstituted indolo[2,3-b]quinolines” (Eur J Med Chem, 2013).

Assays:
Plasmodium falciparum [1] = assay: Antimalarial activity against chloroquine-sensitive erythrocytic stage of Plasmodium falciparum NF54 infected in human red blood cells assessed as growth inhibition after 72 hrs by [3H]-hypoxanthine incorporation assay
Plasmodium falciparum [2] = assay: Resistance index, ratio of IC50 for chloroquine-resistant erythrocytic stage of Plasmodium falciparum K1 to IC50 for chloroquine-sensitive erythrocytic stage of Plasmodium falciparum NF54; type: functional
L6 = assay: Cytotoxicity against rat L6 cells assessed as growth inhibition after 70 hrs by Alamar blue staining-based inverted microscopic analysis; type: cell-based; conditions: L6, 70 h
In short: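 L6 rat skeletal myoblasts, 4000 cells/well in RPMI 1640 with 1% L-glutamine (200 mM) and 10% FBS. Eleven 3-fold dilutions spanning 100 to 0.002 µg/mL. After 70 h, Alamar Blue added for 2 h more. Fluorescence read at ex 536/em 588 nm. IC50 from sigmoidal dose–inhibition curves by linear regression.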

[3] = Selectivity index, ratio of IC50 for rat L6 cells to IC50 for chloroquine-resistant erythrocytic stage of Plasmodium falciparum K1; type: toxicity, cell-based; conditions: read-out: Ratio IC50
In short: (§1)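 IC50 in rat L6 skeletal myoblasts divided by the antiplasmodial IC50 for the named strain. L6 cells were seeded at 4000 per well in RPMI 1640 with L-glutamine and 10% FBS and exposed to eleven 3-fold dilutions from 100 to 0.002 µg/mL for 70 h. Alamar Blue was then added for 2 h and fluorescence read at ex 536 / em 588 nm. IC50 by linear regression of the sigmoidal curves.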

[4] = Selectivity index, ratio of IC50 for rat L6 cells to IC50 for chloroquine-sensitive erythrocytic stage of Plasmodium falciparum NF54; type: toxicity, cell-based; conditions: read-out: Ratio IC50
In short: as §1

[5] = Inhibition of beta-haematin formation after 5 to 6 hrs by UV-vis spectamax plate reader analysis; type: functional
In short: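 Detergent-mediated assay: compounds from DMSO stocks (20, 2, 0.4 mM) in duplicate, 0–1000 µM final. Added water and NP-40, then haematin at 100 µM final in 0.5 M acetate buffer pH 4.8. Incubated at 37 °C for 5–6 h. Pyridine added to 5% v/v final in HEPES pH 7.4 with acetone. Haem–pyridine absorbance read (405 nm). IC50 from sigmoidal fits.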

Plasmodium falciparum [6] = assay: Antimalarial activity against chloroquine-resistant erythrocytic stage of Plasmodium falciparum K1 infected in human red blood cells assessed as growth inhibition after 48 hrs by [3H]-hypoxanthine incorporation assay; type: functional, organism-based
In short: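 Erythrocytic P. falciparum in RPMI 1640 without hypoxanthine, with HEPES, NaHCO3, neomycin, Albumax, and human A+ red cells at 2.5% haematocrit and 0.3% parasitaemia. Compounds from a 10 mg/mL DMSO stock, eleven 3-fold dilutions from 100 to 0.002 µg/mL. Incubated 48 h at 37 °C (4% CO2, 3% O2), then 3H-hypoxanthine added for 24 h more. Cells harvested and counted by scintillation. IC50 by linear regression of the sigmoidal curves, mean of two independent assays.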

Plasmodium berghei [7] = assay: Antimalarial activity against Plasmodium berghei infected in Swiss mouse assessed as reduction in parasitaemia at 20 mg/kg, ip administered for 4 days measured on day 4 post last dose by FACS analysis relative to control; type: functional; design: scale not given: the % may be the effect or the level left; conditions: route intraperitoneal
In short: (§2)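 Intraperitoneal dosing at 20 mg/kg daily for four consecutive days. Parasitaemia read on day 4 and day 7. Activity is the difference between mean percent parasitaemia of the control group (n = 5 mice) and the treated group, expressed as a percent of control.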

Plasmodium berghei [8] = assay: Antimalarial activity against Plasmodium berghei infected in Swiss mouse assessed as reduction in parasitaemia at 20 mg/kg, ip administered for 4 days measured on day 7 by FACS analysis relative to control; type: functional; design: scale not given: the % may be the effect or the level left; conditions: route intraperitoneal
In short: as §2

[9] = Solubility of the compound in water; type: physicochemical; conditions: buffer
MRC5 = assay: Cytotoxicity against human MRC5 cells assessed as growth inhibition; type: cell-based

Structure (SMILES) | IC50 (Plasmodium falciparum [1]) | Ratio IC50 (Plasmodium falciparum [2]) | IC50 (L6) | selectivity ratio [3] | selectivity ratio [4] | IC50 [5] | IC50 (Plasmodium falciparum [6]) | Activity (Plasmodium berghei [7]) | Activity (Plasmodium berghei [8]) | solubility [9] | IC50 (MRC5)
COC(=O)c1ccc2c(c1)c(NCCCNC(=O)Nc1ccccc1)c1c3ccccc3nc-1n2C | 4.16 nM | 13.5 | 754 nM | 13.4 | 181 | 23000 nM | 56.1 nM |  |  |  | 
COC(=O)c1ccc2nc3n(C)c4ccc(C(=O)OC)cc4c(NCCCNC(=O)Nc4ccccc4)c-3c2c1 | 16.7 nM | 2.44 | 26500 nM | 650 | 1590 | 4600 nM | 40.8 nM |  |  |  | 
COC(=O)c1ccc2c(c1)c(NCCCN)c1c3ccccc3nc-1n2C | 8.28 nM | 2.67 | 337 nM | 15.2 | 40.7 | 104000 nM | 22.1 nM | 33.4% | 72.5% |  | 
COC(=O)c1ccc2nc3n(C)c4ccccc4c(NCCCN)c-3c2c1 | 24.8 nM | 1.22 | 218 nM | 7.19 | 8.79 | 48900 nM | 30.3 nM | 33.4% | 72.5% |  | 
COC(=O)c1ccc2nc3n(C)c4ccc(Cl)cc4c(NCCCNC(=O)Nc4ccccc4)c-3c2c1 | 13.6 nM | 1.71 | 3340 nM | 143 | 246 | 14900 nM | 23.3 nM |  |  |  | 
Cn1c2nc3ccccc3c-2cc2ccccc21 [NEOCRYPTOLEPINE] |  | 1.07 |  | 1.88 | 2 |  |  |  |  |  | 
COC(=O)c1ccc2nc3n(C)c4ccc(Br)cc4c(NCCCN)c-3c2c1 | 2.27 nM |  | 819 nM |  | 361 | 11500 nM |  |  |  |  | 
COC(=O)c1ccc2nc3n(C)c4ccccc4c(NCCCCN)c-3c2c1 | 55.8 nM |  | 436 nM |  | 7.81 |  |  |  |  |  | 
COC(=O)c1ccc2nc3n(C)c4ccc(C(=O)OC)cc4c(NCCCN)c-3c2c1 | 9.52 nM | 1.25 | 1390 nM | 117 | 146 | 13000 nM | 11.9 nM |  |  |  | 
Cn1c2nc3ccc(Br)cc3c-2c(NCCCNC(=O)Nc2ccccc2)c2cc(Cl)ccc21 | 5.59 nM | 3 | 408 nM | 24.3 | 73 | 17800 nM | 16.8 nM |  |  |  | 
COC(=O)c1ccc2nc3n(C)c4ccccc4c(NCCCN(C)C)c-3c2c1 | 33.3 nM |  | 268 nM |  | 8.05 | 62500 nM |  |  |  |  | 
CN(C)CCNc1c2c3cc(C(=O)O)ccc3nc-2n(C)c2ccccc12 | 2550 nM |  | 20000 nM |  | 7.84 |  |  |  |  | soluble | 
CN(C)CCCNc1c2c3cc(C(=O)O)ccc3nc-2n(C)c2ccccc12 | 2160 nM |  | 66200 nM |  | 30.6 |  |  |  |  | soluble | 
COC(=O)c1ccc2nc3n(C)c4ccccc4c(NCCN(C)C)c-3c2c1 | 42.5 nM |  | 315 nM |  | 7.41 | 51500 nM |  |  |  |  | 
COC(=O)c1ccc2c(c1)c(NCCCN)c1c3cc(Br)ccc3nc-1n2C | 4.54 nM | 3.5 | 1050 nM | 66 | 232 | 10200 nM | 15.9 nM |  |  |  | 
COC(=O)c1ccc2c(c1)c(NCCCNC(=S)Nc1ccccc1)c1c3ccccc3nc-1n2C | 1.81 nM | 8.89 | 581 nM | 36.1 | 321 | 15700 nM | 16.1 nM |  |  |  | 
COC(=O)c1ccc2nc3n(C)c4ccccc4c(N4CCCN(C)CC4)c-3c2c1 | 750 nM |  | 6190 nM |  | 8.25 | 106000 nM |  |  |  |  | 
Cn1c2nc3ccccc3c-2c(NCCCN)c2ccccc21 |  |  |  |  | 3.5 |  |  |  |  |  | 
COC(=O)c1ccc2nc3n(C)c4ccc(Br)cc4c(NCCCNC(=O)Nc4ccccc4)c-3c2c1 | 8.05 nM |  | 6740 nM |  | 837 | 16000 nM |  |  |  |  | 
COC(=O)c1ccc2nc3n(C)c4ccc(Cl)cc4c(NCCCN)c-3c2c1 | 7.57 nM | 2.67 | 427 nM | 21.1 | 56.4 | 25400 nM | 20.2 nM |  |  |  | 
COC(=O)c1ccc2nc3n(C)c4ccccc4c(N4CCOCC4)c-3c2c1 | 1770 nM |  | 3810 nM |  | 2.15 | 55500 nM |  |  |  |  | 
COC(=O)c1ccc2nc3n(C)c4ccccc4c(NCCCNC(=O)Nc4ccccc4)c-3c2c1 | 14.5 nM | 4.71 | 2580 nM | 37.7 | 178 | 12800 nM | 68.4 nM |  |  |  | 
COC(=O)c1ccc2nc3n(C)c4ccccc4c(NCCCNC(=S)Nc4ccccc4)c-3c2c1 | 6.03 nM | 10.7 | 2820 nM | 43.8 | 467 | 10800 nM | 64.4 nM |  |  |  | 
COC(=O)c1ccc2c(c1)c(NCCCNC(=O)Nc1ccccc1)c1c3cc(Br)ccc3nc-1n2C | 7.15 nM | 2.75 | 1120 nM | 56.9 | 157 | 10100 nM | 19.7 nM |  |  |  | 
COC(=O)c1ccc2nc3n(C)c4ccccc4c(NCCCO)c-3c2c1 | 278 nM |  | 639 nM |  |  | 123000 nM |  |  |  |  | 
COC(=O)c1ccc2nc3n(C)c4ccc(C(=O)OC)cc4c(NCCCNC(=S)Nc4ccccc4)c-3c2c1 | 14.4 nM | 3.5 | 627 nM | 12.4 | 43.5 | 7500 nM | 50.4 nM |  |  |  | 
CCN(CC)CCCC(C)Nc1ccnc2cc(Cl)ccc12 (configuration not stated) [CHLOROQUINE] |  |  |  |  |  | 18400 nM |  |  |  |  | 
Cn1c2nc3ccc(C(=O)O)cc3c-2c(NCCCN)c2ccccc21 | 1690 nM |  | 113000 nM |  | 66.8 |  |  |  |  | soluble | 
Cn1c2nc3ccccc3c-2cc2cc(Br)ccc21 |  |  |  |  |  |  |  |  |  |  | > 32000 nM
Cn1c2nc3ccc(Br)cc3c-2c(NCCCN)c2cc(Cl)ccc21 | 2.16 nM | 8.89 | 401 nM | 20.9 | 186 | 30100 nM | 19.2 nM |  |  |  | 
